Results as given in ChEMBL document CHEMBL1141595, “1-(2-Phenoxyphenyl)methanamines: SAR for dual serotonin/noradrenaline reuptake inhibition, metabolic stability and hERG affinity” (Bioorg Med Chem Lett, 2008).

Experiments:
[1] = Metabolic stability assessed as intrinsic clearance in human liver microsomes; type: ADME, Microsome
[2] = target: Sodium-dependent noradrenaline transporter (Homo sapiens, UniProt P23975); assay: Inhibition of [3H]NA uptake at human NA transporter expressed in HEK293 cells; type: cell-based
Chain of Sodium-dependent noradrenaline transporter (P23975 whole entry): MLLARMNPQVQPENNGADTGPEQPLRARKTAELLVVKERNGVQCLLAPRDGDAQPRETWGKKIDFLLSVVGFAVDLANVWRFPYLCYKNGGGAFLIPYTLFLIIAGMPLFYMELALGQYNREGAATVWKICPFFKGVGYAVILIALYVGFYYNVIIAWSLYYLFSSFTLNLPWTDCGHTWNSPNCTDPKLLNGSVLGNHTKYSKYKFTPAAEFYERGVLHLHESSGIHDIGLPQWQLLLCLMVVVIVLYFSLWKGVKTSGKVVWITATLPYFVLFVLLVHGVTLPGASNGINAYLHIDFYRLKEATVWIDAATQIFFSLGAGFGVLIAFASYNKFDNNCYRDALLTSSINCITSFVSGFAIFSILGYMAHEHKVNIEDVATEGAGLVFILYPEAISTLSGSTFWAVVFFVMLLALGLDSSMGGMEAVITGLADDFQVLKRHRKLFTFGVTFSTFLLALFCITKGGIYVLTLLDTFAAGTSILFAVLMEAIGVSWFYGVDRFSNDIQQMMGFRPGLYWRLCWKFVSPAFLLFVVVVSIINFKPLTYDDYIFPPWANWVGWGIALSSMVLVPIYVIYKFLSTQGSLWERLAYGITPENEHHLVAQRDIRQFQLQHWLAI
How it was run: (§1)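 HEK293 cells each expressing one human amine transporter, 7500 cells/well, preincubated 5 min at 25 °C with compound or DMSO vehicle. Uptake was started with tritiated substrate: 5-HT 50 nM (5 min), NA 200 nM (15 min), DA 200 nM (5 min), shaken at 25 °C. Stopped by ice-cold wash and filtration, then scintillation counting.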

[3] = target: Sodium-dependent serotonin transporter (Homo sapiens, UniProt P31645); assay: Inhibition of [3H]5HT uptake at human 5HT transporter expressed in HEK293 cells; type: cell-based; how it was run: as §1
Chain of Sodium-dependent serotonin transporter (P31645 whole entry): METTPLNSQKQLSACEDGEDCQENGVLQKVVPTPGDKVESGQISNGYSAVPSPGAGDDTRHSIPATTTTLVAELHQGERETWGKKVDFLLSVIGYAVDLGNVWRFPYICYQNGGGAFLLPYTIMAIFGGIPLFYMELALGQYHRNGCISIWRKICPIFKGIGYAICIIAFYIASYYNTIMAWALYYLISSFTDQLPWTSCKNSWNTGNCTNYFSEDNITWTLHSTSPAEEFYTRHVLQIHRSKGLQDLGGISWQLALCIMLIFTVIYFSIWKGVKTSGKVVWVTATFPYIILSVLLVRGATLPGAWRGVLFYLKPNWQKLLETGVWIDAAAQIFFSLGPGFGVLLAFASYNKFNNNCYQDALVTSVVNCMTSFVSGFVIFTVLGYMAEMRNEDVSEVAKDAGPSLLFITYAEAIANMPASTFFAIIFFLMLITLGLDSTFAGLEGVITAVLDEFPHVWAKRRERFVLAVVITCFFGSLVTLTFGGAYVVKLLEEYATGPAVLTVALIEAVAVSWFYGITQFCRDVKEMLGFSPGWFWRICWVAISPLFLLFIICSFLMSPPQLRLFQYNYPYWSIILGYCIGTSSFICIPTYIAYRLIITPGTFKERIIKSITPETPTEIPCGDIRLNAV

[4] = target: Sodium-dependent dopamine transporter (Homo sapiens, UniProt Q01959); assay: Inhibition of [3H]dopamine uptake at human dopamine transporter expressed in HEK293 cells; type: cell-based; how it was run: as §1
Chain of Sodium-dependent dopamine transporter (Q01959 whole entry): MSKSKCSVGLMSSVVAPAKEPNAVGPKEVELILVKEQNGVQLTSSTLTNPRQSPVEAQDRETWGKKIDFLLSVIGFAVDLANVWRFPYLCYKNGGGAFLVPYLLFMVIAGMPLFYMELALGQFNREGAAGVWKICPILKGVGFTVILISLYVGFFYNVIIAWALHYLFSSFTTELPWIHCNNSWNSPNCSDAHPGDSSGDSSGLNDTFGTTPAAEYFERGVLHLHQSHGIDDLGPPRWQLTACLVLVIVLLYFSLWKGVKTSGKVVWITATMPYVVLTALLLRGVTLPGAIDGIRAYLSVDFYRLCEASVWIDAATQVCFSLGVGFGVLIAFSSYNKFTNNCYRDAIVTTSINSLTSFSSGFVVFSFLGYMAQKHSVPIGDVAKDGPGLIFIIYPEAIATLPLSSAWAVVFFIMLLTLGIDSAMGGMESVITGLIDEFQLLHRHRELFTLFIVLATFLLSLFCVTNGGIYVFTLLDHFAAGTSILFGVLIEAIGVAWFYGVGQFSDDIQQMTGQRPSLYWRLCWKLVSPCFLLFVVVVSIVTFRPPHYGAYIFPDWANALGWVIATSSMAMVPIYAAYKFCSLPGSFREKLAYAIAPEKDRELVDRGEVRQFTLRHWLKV

[5] = target: Voltage-gated inwardly rectifying potassium channel KCNH2 (Homo sapiens, UniProt Q12809); assay: Binding affinity to human ERG
Chain of Voltage-gated inwardly rectifying potassium channel KCNH2 (Q12809 whole entry): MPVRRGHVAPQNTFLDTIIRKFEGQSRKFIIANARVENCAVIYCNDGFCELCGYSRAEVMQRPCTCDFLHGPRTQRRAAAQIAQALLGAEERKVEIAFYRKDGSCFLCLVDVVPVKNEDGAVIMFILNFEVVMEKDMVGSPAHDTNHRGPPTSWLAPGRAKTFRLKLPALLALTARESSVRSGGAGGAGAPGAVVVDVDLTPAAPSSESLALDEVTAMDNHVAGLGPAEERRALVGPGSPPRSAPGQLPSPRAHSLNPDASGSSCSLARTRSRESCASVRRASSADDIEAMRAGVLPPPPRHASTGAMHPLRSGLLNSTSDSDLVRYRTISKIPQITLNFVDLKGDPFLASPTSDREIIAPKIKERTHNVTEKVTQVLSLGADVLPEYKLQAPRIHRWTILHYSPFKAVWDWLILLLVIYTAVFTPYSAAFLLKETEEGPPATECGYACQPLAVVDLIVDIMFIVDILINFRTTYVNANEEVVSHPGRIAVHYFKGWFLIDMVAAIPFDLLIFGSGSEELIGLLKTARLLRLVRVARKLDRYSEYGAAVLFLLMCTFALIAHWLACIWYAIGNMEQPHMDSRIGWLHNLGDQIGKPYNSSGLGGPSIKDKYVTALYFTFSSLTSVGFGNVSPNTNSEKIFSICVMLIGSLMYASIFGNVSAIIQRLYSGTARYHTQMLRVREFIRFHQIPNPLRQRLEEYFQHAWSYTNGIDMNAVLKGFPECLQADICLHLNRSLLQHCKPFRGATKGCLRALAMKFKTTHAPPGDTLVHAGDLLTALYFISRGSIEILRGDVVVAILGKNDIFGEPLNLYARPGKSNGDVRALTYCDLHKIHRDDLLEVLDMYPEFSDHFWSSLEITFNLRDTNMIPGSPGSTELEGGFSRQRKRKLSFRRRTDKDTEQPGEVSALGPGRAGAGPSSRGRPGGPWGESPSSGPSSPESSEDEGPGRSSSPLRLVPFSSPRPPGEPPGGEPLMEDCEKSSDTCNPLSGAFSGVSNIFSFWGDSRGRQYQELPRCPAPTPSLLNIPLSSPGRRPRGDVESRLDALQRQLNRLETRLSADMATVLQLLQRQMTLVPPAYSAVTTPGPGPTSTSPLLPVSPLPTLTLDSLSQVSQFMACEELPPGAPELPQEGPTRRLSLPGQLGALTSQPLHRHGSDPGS

[6] = Membrane permeability by PAMPA assay; type: ADME

Row | SMILES | microsomal CLint [1] [µL/min/mg] | IC50 [2] [nM] | IC50 [3] [nM] | IC50 [4] [nM] | Ki [5] [nM] | Papp [6] [×10⁻⁶ cm/s]
1 | Cc1cccc(CN(C2CCOCC2)[C@H]2CCNC2)c1C | < 7 | – | – | – | – | –
2 | CNCc1ccccc1Oc1ccc(OC)cc1Cl | – | 157 | 22 | 5950 | – | –
3 | CN(C)Cc1ccccc1Oc1ccccc1 | – | 70 | 660 | – | – | –
4 | CNCc1ccccc1Oc1ccc(F)cc1Cl | – | 300 | – | 6510 | – | –
5 | CNCc1ccccc1Oc1ccc(Cl)cc1Cl | – | 42 | 56 | 506 | – | –
6 | CN(C)Cc1ccccc1Oc1ccc(F)cc1Cl | 219 | 46 | 32 | 2130 | – | –
7 | CNCc1ccccc1Oc1ccc(Cl)cc1OC | 9 | 78 | 13 | 19600 | 4380 | –
8 | CN(C)Cc1ccccc1Oc1ccc(Cl)cc1F | – | 21 | 6 | 421 | – | –
9 | CN(C)Cc1ccccc1Oc1ccc(Cl)cc1 | – | 256 | 18 | 124 | – | –
10 | CN(C)Cc1ccccc1Oc1cccc(Cl)c1 | – | 82 | 238 | 194 | – | –
11 | CNCc1cc(C(=O)NC)ccc1Oc1ccc(Cl)cc1OC | 8 | 78 | 13 | 15700 | > 7500 | 14
12 | CNCc1cc(NS(C)(=O)=O)ccc1Oc1ccc(Cl)cc1C | 8 | 25 | 16 | 320 | 7250 | 2.2
13 | CNCc1cc(C(=O)N(C)C)ccc1Oc1ccc(Cl)cc1Cl | 13 | 33 | 11 | 275 | – | 14
14 | CNCc1cc(C#N)ccc1Oc1ccc(Cl)cc1Cl | – | > 400 | 28 | 3010 | 2210 | –
15 | CNCc1cc(C(N)=O)ccc1Oc1ccc(Cl)cc1Cl | 8 | 84 | 37 | 1210 | – | 10
16 | CNCc1cc(C(=O)N(C)C)ccc1Oc1ccc(Cl)cc1C | 9 | 17 | 17 | 172 | 3750 | 19
17 | CNCc1cc(C(N)=O)ccc1Oc1ccc(Cl)cc1C | 8 | 46 | 7 | 2820 | – | –
18 | CNCc1cc(C(N)=O)ccc1Oc1ccc(Cl)cc1OC | 8 | 62 | 12 | 21000 | > 7500 | 11
19 | CNCc1cc(C#N)ccc1Oc1ccc(Cl)cc1OC | – | > 400 | 5 | > 40000 | – | –
20 | CN(C)Cc1ccccc1Oc1ccc(Cl)cc1Cl | 223 | 11 | 4 | 195 | – | –
21 | CNCc1cc(C(=O)N(C)C)ccc1Oc1ccc(Cl)cc1OC | 15 | 32 | 8 | > 40000 | – | 15
22 | CN(C)Cc1ccccc1Oc1ccccc1Cl | 186 | 15 | 282 | 2730 | – | –
23 | CNCc1ccccc1Oc1ccc(Cl)cc1C | 20 | 22 | 18 | 421 | – | –
24 | CNCc1cc(N2CCCS2(=O)=O)ccc1Oc1ccc(Cl)cc1C | 11 | 11 | 10 | 47 | 1590 | 2.7
25 | COc1cc(Cl)ccc1Oc1ccccc1CN(C)C | 45 | 14 | 6 | 3780 | > 7500 | –
26 | CNCc1cc(C(=O)NC)ccc1Oc1ccc(Cl)cc1C | 9 | 26 | 14 | 387 | – | –
27 | CNCc1cc(C(=O)NC)ccc1Oc1ccc(Cl)cc1Cl | 9 | 38 | 13 | 800 | 1760 | –
28 | CNCc1ccccc1Oc1ccc(Cl)cc1F | 22 | 429 | 73 | – | 5930 | –
29 | CNCc1cc(N2CCCS2(=O)=O)ccc1Oc1ccc(Cl)cc1Cl | 12 | 17 | 12 | 138 | – | –
